Assay results: the RNAGym collection of RNA variant scans (doi:10.1038/s41586-018-0170-7)

B1: tRNA (parent)
chain: GUUCCGUUGGCGUAAUGGUAACGCGUCUCCCUCCUAAGGAGAAGACUGCGGGUUCGAGUCCCGUACGGAACG

Variants of: B1
Experiment: yeast fitness, log relative to wild type (ln ratio); higher = fitter; tRNA-Arg(CCU), competitive growth, 37 C, 1 M NaCl
Method in brief: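 In BY4742 missing the chromosomal gene, a combinatorial tRNA-Arg(CCU) variant library was maintained on a HIS3 centromeric plasmid. Selection ran ~6.5 generations (~26.5 h) in SC-HIS 1M NaCl at 37 °C, following 4 generations in SC-HIS at 30 °C, with three outputs per input and variant counts by 125 bp paired-end Illumina sequencing. Fitness is the natural log of a genotype's generations relative to the wild type's, with generations taken as inverse-variance-weighted, OD-scaled log2 output/input frequency.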

For GGUCCGUUGGCGUAAUGGUAACGCGUUUCCCUCCUAAGGAGACGAUUGCGGGUUCGAGUCCCGUACGGGGCG [U2G C27U A43C C46U A69G A70G], which “yeast fitness (ln)” value is on record?
Its value is -0.114.

Which “yeast fitness (ln)” value does the source give for ACUCCGUUGGCGUAAUGGUAACGCGUUUCCCUCCUAAGGAGACGAUUGCGGGUUCGAGUCCCGUACGGAUCG [G1A U2C C27U A43C C46U A70U] here?
Its value is -0.072.

For GGUCCAUUGGCGUAAUGGUAACGCGUUUCCCUCCUAAGGAGAAGAUUGCGGGUUCGAGUCCCGUACGGAACG [U2G G6A C27U C46U], which “yeast fitness (ln)” value is on record?
The value was -0.0462.

With AUUCCAUUGGCGUAAUGGUAACGCGUUUCCCUCCUAAGGAGAAGAUUGCGGGUUCGAGUCCCGUAAGGAAUG [G1A G6A C27U C46U C66A C71U] as the variant, how does the “yeast fitness (ln)” value read?
Its value is -0.11.

For GUUCCUUUGGCGUAAUGGUAACGCGUCUCCCUCCUAAGGAGAAGACUGCGGGUUCGAGUCCCGUAUGGAGCG [G6U C66U A70G], which “yeast fitness (ln)” value is on record?
Its value is -0.383.

With GGUCCAUUGGCGUAAUGGUAACGCGUUUCCCUCCUAAGGAGACGAUUGCGGGUUCGAGUCCCGUAUGGGGCG [U2G G6A C27U A43C C46U C66U A69G A70G] as the variant, how does the “yeast fitness (ln)” value read?
The value was -0.23.

Which “yeast fitness (ln)” value does the source give for GUUCCUUUGGCGUAAUGGUAACGCGUUUCCCUCCUAAGGAGACGACUGCGGGUUCGAGUCCCGUACGGGAUG [G6U C27U A43C A69G C71U] here?
The value was -0.384.

With GGUCCGUUGGCGUAAUGGUAACGCGUCUCCCUCCUAAGGAGAAGACUGCGGGUUCGAGUCCCGUAAGGAAUG [U2G C66A C71U] as the variant, how does the “yeast fitness (ln)” value read?
Its value is -0.108.

For GUUCCAUUGGCGUAAUGGUAACGCGUUUCCCUCCUAAGGAGACGACUGCGGGUUCGAGUCCCGUACGGGGUG [G6A C27U A43C A69G A70G C71U], which “yeast fitness (ln)” value is on record?
The value was -0.371.

Which “yeast fitness (ln)” value does the source give for ACUCCAUUGGCGUAAUGGUAACGCGUCUCCCUCCUAAGGAGAAGAUUGCGGGUUCGAGUCCCGUAUGGAGCG [G1A U2C G6A C46U C66U A70G] here?
Its value is -0.0233.

For GGUCCAUUGGCGUAAUGGUAACGCGUCUCCCUCCUAAGGAGAAGAUUGCGGGUUCGAGUCCCGUAAGGAUCG [U2G G6A C46U C66A A70U], which “yeast fitness (ln)” value is on record?
Its value is -0.059.

With AUUCCUUUGGCGUAAUGGUAACGCGUCUCCCUCCUAAGGAGAAGACUGCGGGUUCGAGUCCCGUAUGGAGCG [G1A G6U C66U A70G] as the variant, how does the “yeast fitness (ln)” value read?
The value was -0.199.

Which “yeast fitness (ln)” value does the source give for GGUCCUUUGGCGUAAUGGUAACGCGUCUCCCUCCUAAGGAGAAGAUUGCGGGUUCGAGUCCCGUAAGGGGCG [U2G G6U C46U C66A A69G A70G] here?
The value was -0.13.

With GCUCCAUUGGCGUAAUGGUAACGCGUCUCCCUCCUAAGGAGAAGAUUGCGGGUUCGAGUCCCGUAUGGGUUG [U2C G6A C46U C66U A69G A70U C71U] as the variant, how does the “yeast fitness (ln)” value read?
The value was -0.419.

Which “yeast fitness (ln)” value does the source give for AUUCCUUUGGCGUAAUGGUAACGCGUCUCCCUCCUAAGGAGAAGACUGCGGGUUCGAGUCCCGUAAGGAACG [G1A G6U C66A] here?
Its value is -0.0927.

With AGUCCUUUGGCGUAAUGGUAACGCGUUUCCCUCCUAAGGAGACGAUUGCGGGUUCGAGUCCCGUACGGAAUG [G1A U2G G6U C27U A43C C46U C71U] as the variant, how does the “yeast fitness (ln)” value read?
Its value is -0.277.

For GUUCCUUUGGCGUAAUGGUAACGCGUUUCCCUCCUAAGGAGAAGACUGCGGGUUCGAGUCCCGUAAGGAGUG [G6U C27U C66A A70G C71U], which “yeast fitness (ln)” value is on record?
The value was -0.294.

For GUUCCAUUGGCGUAAUGGUAACGCGUCUCCCUCCUAAGGAGACGAUUGCGGGUUCGAGUCCCGUAUGGAGUG [G6A A43C C46U C66U A70G C71U], which “yeast fitness (ln)” value is on record?
Its value is -0.144.

With ACUCCAUUGGCGUAAUGGUAACGCGUUUCCCUCCUAAGGAGACGACUGCGGGUUCGAGUCCCGUACGGAACG [G1A U2C G6A C27U A43C] as the variant, how does the “yeast fitness (ln)” value read?
Its value is -0.0863.

With ACUCCGUUGGCGUAAUGGUAACGCGUUUCCCUCCUAAGGAGACGAUUGCGGGUUCGAGUCCCGUAAGGAAUG [G1A U2C C27U A43C C46U C66A C71U] as the variant, how does the “yeast fitness (ln)” value read?
Its value is -0.24.

With AUUCCUUUGGCGUAAUGGUAACGCGUCUCCCUCCUAAGGAGACGACUGCGGGUUCGAGUCCCGUAUGGGGCG [G1A G6U A43C C66U A69G A70G] as the variant, how does the “yeast fitness (ln)” value read?
Its value is -0.469.

Which “yeast fitness (ln)” value does the source give for ACUCCAUUGGCGUAAUGGUAACGCGUCUCCCUCCUAAGGAGAAGACUGCGGGUUCGAGUCCCGUAUGGGUCG [G1A U2C G6A C66U A69G A70U] here?
Its value is -0.0166.

With AGUCCUUUGGCGUAAUGGUAACGCGUCUCCCUCCUAAGGAGACGAUUGCGGGUUCGAGUCCCGUACGGAGUG [G1A U2G G6U A43C C46U A70G C71U] as the variant, how does the “yeast fitness (ln)” value read?
Its value is -0.338.

For AGUCCAUUGGCGUAAUGGUAACGCGUUUCCCUCCUAAGGAGAAGAUUGCGGGUUCGAGUCCCGUAUGGGAUG [G1A U2G G6A C27U C46U C66U A69G C71U], which “yeast fitness (ln)” value is on record?
Its value is -0.332.

Which “yeast fitness (ln)” value does the source give for ACUCCUUUGGCGUAAUGGUAACGCGUCUCCCUCCUAAGGAGAAGAUUGCGGGUUCGAGUCCCGUAUGGAGUG [G1A U2C G6U C46U C66U A70G C71U] here?
The value was -0.0224.

Which “yeast fitness (ln)” value does the source give for GGUCCAUUGGCGUAAUGGUAACGCGUUUCCCUCCUAAGGAGACGACUGCGGGUUCGAGUCCCGUAAGGAAUG [U2G G6A C27U A43C C66A C71U] here?
The value was -0.2.

Which “yeast fitness (ln)” value does the source give for ACUCCGUUGGCGUAAUGGUAACGCGUCUCCCUCCUAAGGAGAAGAUUGCGGGUUCGAGUCCCGUACGGAAUG [G1A U2C C46U C71U] here?
The value was -0.0165.

For ACUCCAUUGGCGUAAUGGUAACGCGUCUCCCUCCUAAGGAGACGACUGCGGGUUCGAGUCCCGUAUGGGGUG [G1A U2C G6A A43C C66U A69G A70G C71U], which “yeast fitness (ln)” value is on record?
The value was -0.0387.

Which “yeast fitness (ln)” value does the source give for ACUCCGUUGGCGUAAUGGUAACGCGUUUCCCUCCUAAGGAGACGACUGCGGGUUCGAGUCCCGUACGGAUUG [G1A U2C C27U A43C A70U C71U] here?
The value was -0.175.

With GUUCCAUUGGCGUAAUGGUAACGCGUCUCCCUCCUAAGGAGAAGAUUGCGGGUUCGAGUCCCGUAUGGGUUG [G6A C46U C66U A69G A70U C71U] as the variant, how does the “yeast fitness (ln)” value read?
The value was -0.35.

For AGUCCGUUGGCGUAAUGGUAACGCGUCUCCCUCCUAAGGAGAAGAUUGCGGGUUCGAGUCCCGUAUGGAGUG [G1A U2G C46U C66U A70G C71U], which “yeast fitness (ln)” value is on record?
Its value is -0.161.

Which “yeast fitness (ln)” value does the source give for GCUCCGUUGGCGUAAUGGUAACGCGUCUCCCUCCUAAGGAGACGAUUGCGGGUUCGAGUCCCGUAUGGAUUG [U2C A43C C46U C66U A70U C71U] here?
Its value is -0.198.

With GCUCCAUUGGCGUAAUGGUAACGCGUCUCCCUCCUAAGGAGAAGACUGCGGGUUCGAGUCCCGUACGGGUCG [U2C G6A A69G A70U] as the variant, how does the “yeast fitness (ln)” value read?
Its value is -0.0533.

With GCUCCUUUGGCGUAAUGGUAACGCGUCUCCCUCCUAAGGAGAAGAUUGCGGGUUCGAGUCCCGUAUGGAAUG [U2C G6U C46U C66U C71U] as the variant, how does the “yeast fitness (ln)” value read?
Its value is -0.112.

For GGUCCGUUGGCGUAAUGGUAACGCGUCUCCCUCCUAAGGAGACGACUGCGGGUUCGAGUCCCGUACGGGUCG [U2G A43C A69G A70U], which “yeast fitness (ln)” value is on record?
The value was -0.023.

For AUUCCAUUGGCGUAAUGGUAACGCGUCUCCCUCCUAAGGAGACGAUUGCGGGUUCGAGUCCCGUAUGGGGCG [G1A G6A A43C C46U C66U A69G A70G], which “yeast fitness (ln)” value is on record?
The value was -0.184.

Which “yeast fitness (ln)” value does the source give for GCUCCUUUGGCGUAAUGGUAACGCGUUUCCCUCCUAAGGAGACGACUGCGGGUUCGAGUCCCGUAAGGAUCG [U2C G6U C27U A43C C66A A70U] here?
The value was -0.167.
